The list is not random: actives were taken first. Their share in the collection is about 9.8%.
PMI act satM6P – human PMI activators, high substrate, primary screen, biochemical, fluorescence intensity, near-saturating mannose 6-phosphate; Mannose-6-phosphate isomerase (Homo sapiens), P34949; coupled PMI enzyme assay, resazurin fluorescence, 20 min; active compounds read high; 1 = untreated enzyme, 0 = substrate-free blank; activation factor at 20 µM; actives 0.34% (n = 190,000); AID 1216, 2008;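 active = activation factor of 2 or more at 20 µM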
Target sequence (P34949 whole entry, looked up): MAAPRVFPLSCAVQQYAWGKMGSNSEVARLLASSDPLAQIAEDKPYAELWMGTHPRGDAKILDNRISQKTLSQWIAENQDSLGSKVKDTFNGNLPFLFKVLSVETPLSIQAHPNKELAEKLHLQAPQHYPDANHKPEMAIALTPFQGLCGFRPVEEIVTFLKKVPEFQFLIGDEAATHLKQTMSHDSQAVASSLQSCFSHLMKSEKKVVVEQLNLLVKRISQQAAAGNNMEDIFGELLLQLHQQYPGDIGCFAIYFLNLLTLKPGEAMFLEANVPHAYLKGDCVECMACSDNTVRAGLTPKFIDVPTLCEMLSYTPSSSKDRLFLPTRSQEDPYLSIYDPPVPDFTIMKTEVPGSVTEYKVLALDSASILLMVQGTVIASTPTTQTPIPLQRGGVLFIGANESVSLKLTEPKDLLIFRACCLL
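Test system: human PMI in coupled enzyme assay; Input: PMI at 15 ng/mL final; Medium: HEPES buffer, pH 7.4; Schedule: 20 min incubation at room temperature; Technique: resorufin fluorescence at Ex 544/Em 590 nm; Compound: 20 µM single dose; Probe or stimulus: Near-saturating mannose-6-phosphate, 1.0 mM.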
PMI act – activators of human PMI, primary screen, biochemical, fluorescence intensity, near-Km mannose 6-phosphate | actives 0.005% (n = 190,000) | activation factor at 20 µM | purified human PMI, coupled resazurin fluorescence, 20 min; active compounds read high; 1 = vehicle control, 0 substrate-free wells | Mannose-6-phosphate isomerase (Homo sapiens), P34949 | AID 1214, 2008;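 active = activation factor of 2 or more at 20 µM, relative to plate controls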
WT yeast gro inh – growth inhibition of WT strain, primary screen, mitochondrial fusion inhibitor project, WT and mutant strains, chemical genetic; inhibition, % at 10 µM; AID 1362, 2008; mitochondrial fusion phenotypic screen; actives 2.1% (n = 190,000); in the data active = inhibition above about 58%; tested in S. cerevisiae
m-calpain inh – inhibitors of pig calpain II, primary screen, biochemical, fluorogenic peptide substrate, 1536-well | purified calpain II, 30 min | inhibition, % at 16 µM | actives 0.37% (n = 220,000) | AID 1236, 2008;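 active = inhibition above about 50%, limit read from the data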
Rad51 HR inh – human RAD51 strand exchange inhibitors, primary screen, biochemical, fluorescence. DNA repair protein RAD51 homolog 1 (Homo sapiens), Q06609. hRad51 DNA strand exchange, fluorescence dequenching. inhibition, % at 10 µM. actives 0.085% (n = 200,000);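 active = inhibition above 40% at the single screening dose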
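material = hRad51 filaments on single-stranded DNA | reagent = Donor/quencher-labelled 47-bp dsDNA substrate | compound = 10 µM final, single point | schedule = strand-exchange reaction 15 min at room temperature | measured by = fluorescein emission 520 nm, excitation 485 nm | read-out basis = % inhibition versus plate control and blank means | benchmarks = plate controls and plate blanks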
L major viab – Leishmania major promastigote growth inhibition, primary screen. Leishmania major promastigotes, resazurin fluorescence viability. inhibition, % at 10 µM. actives 9% (n = 200,000). AID 1063, 2008; in the data active = inhibition above about 50%;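 also: promastigotes grown with compound for 44 hours at 28 °C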
A number is an active result; . = inactive; / = no result shown.

SMILES | PMI act satM6P | PMI act | WT yeast gro inh | m-calpain inh | Rad51 HR inh | L major viab
CN(C)CC(C)(C)CNS(=O)(=O)c1ccc(Cl)s1 | . | . | . | . | . | .
C/C(CCN1CCCCc2nc(C)c(C)cc21)=N\OC[C@@H](O)[C@H]1O[C@@H]2OC(C)(C)O[C@@H]2[C@H]1O | . | . | . | . | . | .
COC(=O)c1ccc2c(=O)n(Cc3ccc(C(=O)NCCCN4CCC(C)CC4)cc3)c(=S)[nH]c2c1 | . | . | . | . | . | .
O=[N+]([O-])c1ccc(O)c2cccnc12 | . | . | . | . | . | .
COc1ccc(C(=O)CC(Nc2ccc([N+](=O)[O-])cc2)c2ccc(OC)cc2)cc1 (stereo not drawn) | . | . | . | . | . | 81.7
CC(C)(C)NCC(O)COc1c(F)cc(Br)cc1F (stereo not drawn) | . | . | . | . | . | .
CCOC(=O)N1CCC(N2CCN(S(=O)(=O)c3ccc([N+](=O)[O-])cc3)CC2)CC1 | / | / | / | . | . | /
CC(C)(C)NC(=S)NNC(=O)c1cccc(Br)c1 | . | . | . | . | . | .
CCc1nc2oc3cc(OC)ccc3c(=O)c2c(=O)n1Cc1ccccc1 | . | . | . | . | . | 95.5
Cc1noc(C)c1COc1ccc(CC(=O)NCc2ccccc2)cc1 | . | . | . | . | . | .
Cc1c(CCC(C)C)c(=O)n2c([nH]c3ccccc32)c1C#N | . | . | . | . | . | 99
COc1ccccc1NC(=O)/C=C1\SCC(=O)N1C | . | . | . | . | . | 100
COc1ccc(-c2[nH]c3ccccc3c2SCCNC(=O)c2ccccc2)cc1 | . | . | . | . | / | .
CCC(C)NS(=O)(=O)c1ccc(S(=O)(=O)N(CCc2ccc(OC)c(OC)c2)Cc2cccs2)cc1 (stereo not drawn) | . | . | . | . | . | 55
CCN(Cc1ccncc1)Cc1cn(C)nc1-c1ccc(Oc2ccccc2)cc1 | . | . | . | . | . | 96
COc1ccccc1CNC(=O)CSc1ccc(-c2cccc([N+](=O)[O-])c2)nn1 | . | . | . | . | . | .
O=C(Nc1ccc2c(c1)OCO2)N1CCN(c2ncc(C(F)(F)F)cc2Cl)CC1 | . | . | . | . | . | 68.1
Cc1nc2ccc(NC(=O)Cc3ccccc3F)cc2s1 | . | . | . | . | . | .
O=S(=O)(c1ccc(OCC(O)CNC23CC4CC(CC(C4)C2)C3)c(Cl)c1)N1CCOCC1 (stereo not drawn) | . | . | . | . | . | 94
CN(C)c1ncc(S(=O)(=O)c2ccccc2)c(-c2ccc(Cl)cc2Cl)n1 | . | . | . | . | / | .
O=C(CN1CCN(c2ccc(F)cc2)CC1)c1ccc2c(c1)OCO2 | . | . | . | . | / | 88
CCCCS/C(=C(/C#N)C(N)=O)c1cc2c([nH]1)CCCC2 | . | . | . | . | . | 51
CC(=O)/C(CN1CCCCC1)=N\O | . | . | . | . | . | .
COc1ccc(NC(=O)/C(C#N)=C/c2ncc([N+](=O)[O-])n2C)c(OC)c1 | / | / | / | . | . | /
COc1ccc(-c2nn3c(-c4ccco4)nnc3s2)cc1OC | . | . | . | . | . | 88
SMILES | PMI act satM6P | PMI act | WT yeast gro inh | m-calpain inh | Rad51 HR inh | L major viab
Cc1ccc(-c2nnc(N3CCC(C)CC3)c3ccccc23)cc1C | . | . | 82.2 | . | . | .
CC(C)=CC1C=C(C)C(C)C2C(=O)NNC(=O)C12 (stereo not drawn) | . | . | . | . | . | .
CC(C)Cn1c(N)c(C(=O)COC(=O)c2cc(C3CC3)nc3ccccc23)c(=O)n(C)c1=O | . | . | . | . | . | 57
CC(=O)c1ccc(-c2ccc(C(=O)N3CCN(c4ccc(F)cc4)CC3)o2)cc1 | . | . | . | 67.5 | . | .
COc1ccc(CCNC(=O)CO/N=C/c2cc3c(cc2Br)OCO3)cc1OC | . | . | . | . | . | .
CCOC(=O)C1(S(=O)(=O)c2ccc(Cl)cc2)CCN(Cc2ccc(C)cc2)CC1 | . | . | 72 | . | . | .
Cc1ccc(C(C)C)cc1OCCOCCN1CCCC1 | . | . | . | . | . | 100
CC(Sc1nc(C(C)(C)C)cc(-c2ccccc2)c1C#N)C(=O)Nc1ccccc1 (stereo not drawn) | . | . | . | . | . | .
COc1ccc(C(=O)NN=C(Cc2ccccc2)Cc2ccccc2)cc1OC | . | . | . | . | . | 51.0
CCc1ccc(S(=O)(=O)/N=C2\C=CC(=O)c3ccccc32)cc1 | . | . | . | . | . | 93
COc1ccc(OC)c(C2C(C(=O)Nc3nc4ccccc4s3)=C(C)NC3=C2C(=O)CCC3)c1 (stereo not drawn) | . | . | . | . | . | 97.7
COc1ccc(-c2cn[nH]c2-c2ccc(OCc3ccc([N+](=O)[O-])cc3)cc2O)cc1 | . | . | 68.2 | . | . | .
O=c1[nH]c(=O)n(-c2ccccc2)c2c1C(C(F)(F)F)(C(F)(F)F)N=C(CCC1CCCCC1)N2 | . | . | . | . | . | 55
CCc1ccc(NC(=S)N(CCN2CCCCC2)Cc2ccco2)cc1 | . | . | . | . | . | 95
CCOC(=O)C1(Cc2ccccc2)CCN(Cc2cnn(CC)c2)CC1 | . | . | . | . | . | .
O=C(O)c1ccc(NS(=O)(=O)c2cc(Cl)ccc2Cl)cc1 | . | . | . | . | . | 95
O=C(Nc1ccccc1C(=O)O)c1cccc(F)c1 | / | / | / | / | . | .
CC(Sc1ccc2nnc(-c3ccc(F)cc3)n2n1)C(=O)O (stereo not drawn) | 2.2 | . | . | . | / | .
CCOC(=O)C1(Cc2ccccc2)CCN(Cc2cnn(-c3ccccc3)c2)CC1 | . | . | . | . | . | .
CCOC(=O)/C(=C/c1ccc(N2CCC(c3ccccc3)=N2)cc1)C(C)=O | . | . | 78 | . | / | .
CCc1nnc(NC(=O)C2CCCN(S(=O)(=O)c3ccc(OC)cc3)C2)s1 (stereo not drawn) | / | / | . | . | . | .
N/C(COc1cccc(Cl)c1)=N\O | / | / | / | . | / | /
CCOC(=O)C(C(=O)OCC)C(C)(C)/C(C)=N\Nc1ccc([N+](=O)[O-])cc1[N+](=O)[O-] | . | . | . | . | . | .

High-throughput results from PubChem BioAssay.
